How the values were obtained:
[1] = Antiproliferative activity against human HCT8 cells assessed as inhibition of cell proliferation after 72 hrs by MTT assay; assay type: functional, cell-based; details: HCT-8, 72 h
Outline: (§1)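 Cells (1.0 × 10^4/well) grown overnight in DMEM with 10% FBS. Treated in triplicate with eight concentrations ([…]) of compound from DMSO stock, final DMSO <0.4%, for 72 h. MTT added for the last 4 h, formazan dissolved in DMSO, read at 570 nm. Inhibition = (Acontrol−Atreated)/Acontrol. IC50 given as mean ± SD of three independent experiments.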

[2] = Antiproliferative activity against 5-FU resistant human HCT8 cells assessed as inhibition of cell proliferation after 72 hrs by MTT assay; assay type: functional, cell-based; details: HCT-8, 72 h; outline: as §1
[3] = Antiproliferative activity against human CCD-841-CoN cells assessed as inhibition of cell proliferation after 72 hrs by MTT assay; assay type: cell-based; outline: as §1
HCT-8 [4] = assay: Induction of apoptosis in human HCT8 cells assessed as viable cells level at 0.25 uM incubated for 24 hrs by FITC-Annexin-V and propidium iodide staining based flow cytometry (reference value: 92%); assay type: functional
HCT-8 [5] = assay: Induction of apoptosis in human HCT8 cells assessed as early apoptotic cells level at 0.25 uM incubated for 24 hrs by FITC-Annexin-V and propidium iodide staining based flow cytometry (reference value: 1.21%); assay type: functional
HCT-8 [6] = assay: Induction of apoptosis in human HCT8 cells assessed as late apoptotic cells level at 0.25 uM incubated for 24 hrs by FITC-Annexin-V and propidium iodide staining based flow cytometry (reference value: 4.23%); assay type: functional
HCT-8 [7] = assay: Induction of apoptosis in human HCT8 cells assessed as necrotic cells level at 0.25 uM incubated for 24 hrs by FITC-Annexin-V and propidium iodide staining based flow cytometry (reference value: 2.58%); assay type: functional
HCT-8 [8] = assay: Induction of apoptosis in human HCT8 cells assessed as viable cells level at 0.5 uM incubated for 24 hrs by FITC-Annexin-V and propidium iodide staining based flow cytometry (reference value: 92%); assay type: functional
HCT-8 [9] = assay: Induction of apoptosis in human HCT8 cells assessed as early apoptotic cells level at 0.5 uM incubated for 24 hrs by FITC-Annexin-V and propidium iodide staining based flow cytometry (reference value: 1.21%); assay type: functional
HCT-8 [10] = assay: Induction of apoptosis in human HCT8 cells assessed as late apoptotic cells level at 0.5 uM incubated for 24 hrs by FITC-Annexin-V and propidium iodide staining based flow cytometry (reference value: 4.23%); assay type: functional
HCT-8 [11] = assay: Induction of apoptosis in human HCT8 cells assessed as necrotic cells level at 0.5 uM incubated for 24 hrs by FITC-Annexin-V and propidium iodide staining based flow cytometry (reference value: 2.58%); assay type: functional
HCT-8 [12] = assay: Induction of apoptosis in human HCT8 cells assessed as viable cells level at 1 uM incubated for 24 hrs by FITC-Annexin-V and propidium iodide staining based flow cytometry (reference value: 92%); assay type: functional
HCT-8 [13] = assay: Induction of apoptosis in human HCT8 cells assessed as early apoptotic cells level at 1 uM incubated for 24 hrs by FITC-Annexin-V and propidium iodide staining based flow cytometry (reference value: 1.21%); assay type: functional
HCT-8 [14] = assay: Induction of apoptosis in human HCT8 cells assessed as late apoptotic cells level at 1 uM incubated for 24 hrs by FITC-Annexin-V and propidium iodide staining based flow cytometry (reference value: 4.23%); assay type: functional
HCT-8 [15] = assay: Induction of apoptosis in human HCT8 cells assessed as necrotic cells level at 1 uM incubated for 24 hrs by FITC-Annexin-V and propidium iodide staining based flow cytometry (reference value: 2.58%); assay type: functional
HCT-8 [16] = assay: Induction of apoptosis in FU-resistant human HCT8 cells assessed as viable cells level at 0.25 uM incubated for 24 hrs by FITC-Annexin-V and propidium iodide staining based flow cytometry (reference value: 90%); assay type: functional
HCT-8 [17] = assay: Induction of apoptosis in FU-resistant human HCT8 cells assessed as early apoptotic cells level at 0.25 uM incubated for 24 hrs by FITC-Annexin-V and propidium iodide staining based flow cytometry (reference value: 2.07%); assay type: functional
HCT-8 [18] = assay: Induction of apoptosis in FU-resistant human HCT8 cells assessed as late apoptotic cells level at 0.25 uM incubated for 24 hrs by FITC-Annexin-V and propidium iodide staining based flow cytometry (reference value: 0.95%); assay type: functional
HCT-8 [19] = assay: Induction of apoptosis in FU-resistant human HCT8 cells assessed as necrotic cells level at 0.25 uM incubated for 24 hrs by FITC-Annexin-V and propidium iodide staining based flow cytometry (reference value: 0.958%); assay type: functional
HCT-8 [20] = assay: Induction of apoptosis in FU-resistant human HCT8 cells assessed as viable cells level at 0.5 uM incubated for 24 hrs by FITC-Annexin-V and propidium iodide staining based flow cytometry (reference value: 90%); assay type: functional
HCT-8 [21] = assay: Induction of apoptosis in FU-resistant human HCT8 cells assessed as early apoptotic cells level at 0.5 uM incubated for 24 hrs by FITC-Annexin-V and propidium iodide staining based flow cytometry (reference value: 2.07%); assay type: functional
HCT-8 [22] = assay: Induction of apoptosis in FU-resistant human HCT8 cells assessed as late apoptotic cells level at 0.5 uM incubated for 24 hrs by FITC-Annexin-V and propidium iodide staining based flow cytometry (reference value: 0.95%); assay type: functional
HCT-8 [23] = assay: Induction of apoptosis in FU-resistant human HCT8 cells assessed as necrotic cells level at 0.5 uM incubated for 24 hrs by FITC-Annexin-V and propidium iodide staining based flow cytometry (reference value: 0.958%); assay type: functional
HCT-8 [24] = assay: Induction of apoptosis in FU-resistant human HCT8 cells assessed as viable cells level at 1 uM incubated for 24 hrs by FITC-Annexin-V and propidium iodide staining based flow cytometry (reference value: 90%); assay type: functional
HCT-8 [25] = assay: Induction of apoptosis in FU-resistant human HCT8 cells assessed as early apoptotic cells level at 1 uM incubated for 24 hrs by FITC-Annexin-V and propidium iodide staining based flow cytometry (reference value: 2.07%); assay type: functional
HCT-8 [26] = assay: Induction of apoptosis in FU-resistant human HCT8 cells assessed as late apoptotic cells level at 1 uM incubated for 24 hrs by FITC-Annexin-V and propidium iodide staining based flow cytometry (reference value: 0.95%); assay type: functional
HCT-8 [27] = assay: Induction of apoptosis in FU-resistant human HCT8 cells assessed as necrotic cells level at 1 uM incubated for 24 hrs by FITC-Annexin-V and propidium iodide staining based flow cytometry (reference value: 0.958%); assay type: functional
[28] = target: RAC-alpha serine/threonine-protein kinase (Homo sapiens) (UniProt P31749); assay: Inhibition of AKT protein phosphorylation in human HCT8 cells at 0.25 to 1 uM incubated for 24 hrs by Western blotting method; assay type: cell-based; details: HCT-8
Outline: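 Cells (1 x 10^6) grown 24 h in 6 cm dishes, then exposed in duplicate for 24 h to 0.25, 0.5 or 1 µM compound, with or without PTIO. Lysates (20 µg/lane) were run on 7.5% SDS-PAGE, blotted to PVDF and blocked in 5% milk. HRP secondaries with ECL detection; bands quantified by densitometry against β-actin or GAPDH. Three separate experiments, mean ± SD.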

Chain of RAC-alpha serine/threonine-protein kinase (Homo sapiens) (P31749 whole entry): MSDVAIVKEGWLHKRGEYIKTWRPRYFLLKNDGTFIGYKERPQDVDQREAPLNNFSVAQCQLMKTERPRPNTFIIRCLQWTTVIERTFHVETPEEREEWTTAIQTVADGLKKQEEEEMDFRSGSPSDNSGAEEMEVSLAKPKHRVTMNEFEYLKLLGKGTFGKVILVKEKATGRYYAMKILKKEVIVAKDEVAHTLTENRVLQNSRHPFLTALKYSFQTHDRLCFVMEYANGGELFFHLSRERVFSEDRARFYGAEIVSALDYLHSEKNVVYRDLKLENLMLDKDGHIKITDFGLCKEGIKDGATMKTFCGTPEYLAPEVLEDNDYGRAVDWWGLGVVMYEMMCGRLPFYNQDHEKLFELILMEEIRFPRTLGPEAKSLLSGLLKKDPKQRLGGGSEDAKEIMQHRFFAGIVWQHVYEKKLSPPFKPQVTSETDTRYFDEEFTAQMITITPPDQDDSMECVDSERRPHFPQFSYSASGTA

Structure (SMILES)	IC50 [1]	IC50 [2]	IC50 [3]	Activity (HCT-8 [4])	Activity (HCT-8 [5])	Activity (HCT-8 [6])	Activity (HCT-8 [7])	Activity (HCT-8 [8])	Activity (HCT-8 [9])	Activity (HCT-8 [10])	Activity (HCT-8 [11])	Activity (HCT-8 [12])	Activity (HCT-8 [13])	Activity (HCT-8 [14])	Activity (HCT-8 [15])	Activity (HCT-8 [16])	Activity (HCT-8 [17])	Activity (HCT-8 [18])	Activity (HCT-8 [19])	Activity (HCT-8 [20])	also measured
COC(=O)[C@]12CCC(C)(C)C[C@H]1[C@H]1C(=O)C=C3[C@@]4(C)C=C(C#N)C(=O)C(C)(C)[C@@H]4CC[C@@]3(C)[C@]1(C)CC2 [BARDOXOLONE METHYL]	0.399 µM	0.363 µM	0.316 µM	79.5%	3.78%	14%	2.13%	65.1%	6.8%	18.7%	3.18%	57.5%	9.42%	29.8%	3.31%	71.1%	5.15%	20.5%	3.2%	64.2%	Activity (HCT-8 [21]): 6.01%; Activity (HCT-8 [22]): 28.1%; Activity (HCT-8 [23]): 1.73%; Activity (HCT-8 [24]): 51.2%; Activity (HCT-8 [25]): 10.9%; Activity (HCT-8 [26]): 36%; Activity (HCT-8 [27]): 1.52%
CC1(C)CC[C@]2(C(=O)NCC(=O)OCC#CCOc3no[n+]([O-])c3S(=O)(=O)c3ccccc3)CC[C@]3(C)[C@H](C(=O)C=C4[C@@]5(C)C=C(C#N)C(=O)C(C)(C)[C@@H]5CC[C@]43C)[C@@H]2C1	0.294 µM	0.232 µM	1.28 µM	74%	3.92%	10.3%	2.31%	62.8%	5.34%	24.7%	4.1%	67.1%	9.51%	39%	3.58%	70.8%	5.44%	21.4%	2.53%	49.8%	Activity (HCT-8 [21]): 7.59%; Activity (HCT-8 [22]): 34.6%; Activity (HCT-8 [23]): 7.65%; Activity (HCT-8 [24]): 34.3%; Activity (HCT-8 [25]): 13.5%; Activity (HCT-8 [26]): 44.9%; Activity (HCT-8 [27]): 7.36%; inhibition [28]: Dose-dependent effect
